# PMC5648746 (Clinical Pharmacokinetics, 2017)
# Legend:
# [1] = previous population PK analysis, four phase I studies; cited from earlier work
# [2] = Western patients, weekly dose; cited from earlier work
# [3] = Individual predicted exposure; format: in vivo, human; settings: oral ixazomib; figure value with 95% CI
# [4] = cited from earlier work
# [5] = system: human cDNA-expressed CYP isozymes; settings: clinically relevant ixazomib concentrations; cited from earlier work
# [6] = cited from earlier work; remark: listed apart in the source
# [7] = system: patients with multiple myeloma; settings: ixazomib plus lenalidomide-dexamethasone vs placebo plus lenalidomide-dexamethasone, TOURMALINE-MM1; cited from earlier work
# [8] = Population pharmacokinetic analysis; format: in vivo, human
# How it was run: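 Plasma from 755 adults with advanced haematologic or non-haematologic malignancies given oral (BSA-based or fixed) or IV (BSA-based) doses, weekly (28-day cycle) or twice-weekly (21-day cycle); sampled pre-dose and post-dose. LC-MS/MS with 13C9-labelled internal standard, linear 0.5–500 ng/mL. Three-compartment model, first-order absorption with lag; additive log-scale residual error; stepwise covariate selection, p = 0.01 plus ≥10% variance reduction.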
# [9] = single oral dose of radio-labelled ixazomib, five patients with advanced cancer; cited from earlier work
# [10] = after a high-calorie high-fat meal; cited from earlier work
# [11] = typical (population) parameter estimates
smiles,measurement,setting,value
CC(C)C[C@H](NC(=O)CNC(=O)c1cc(Cl)ccc1Cl)B(O)O [ixazomib],Estimated absolute bioavailability,[1],60%
same,Maximum tolerated dose,[2],5.5 mg
same,"Percent change in mean AUC∞, Asian race relative to White race",[3],35%
same,Decrease in systemic exposure (AUC) of ixazomib with rifampin,[4]; co-administration of strong pleiotropic PXR-mediated inducer rifampin,74%
same,Effect of the strong CYP3A inhibitor clarithromycin on ixazomib pharmacokinetics,[4]; controlled phase I clinical study,absence of an effect
same,Contribution of specific CYP isozymes to ixazomib metabolism,[5],no specific CYP isozyme predominantly contributed
same,Dose dependence of exposure (AUC),[6],dose-proportional increases in exposure
same,Accumulation ratio for AUC,[6]; once-weekly repeat-dose administration,approximately 2
same,Median time to maximum plasma concentration,"[6]; post-dose, oral",1 h
same,Improvement in progression-free survival,[7],35%
same,Inter-individual variability on log CL,[8]; % coefficient of variation,44%
same,Inter-individual variability on log F,[8]; % coefficient of variation,73%
same,Inter-individual variability on log V4,[8]; % coefficient of variation,79%
same,Change in V4 at the 5th percentile of BSA relative to median BSA,[8]; BSA 1.5 m^2 vs median 1.87 m^2,−37%
same,Change in V4 at the 95th percentile of BSA relative to median BSA,[8]; BSA 2.25 m^2 vs median 1.87 m^2,+46%
same,Impact of BSA on CL,[8]; BSA had a small effect on V4,did not impact CL
same,Effect of age on ixazomib PK parameters,[8]; age 23–91 years,not found to have a clinically relevant effect
same,Correlation between log CL and log F (random effects),[8]; coefficient of correlation,82%
same,"Impact of BSA on V4 (V4[BSA]), estimate",[8]; covariate coefficient of power function,2.06
same,"Absorption lag time (TLAG), untransformed parameter",[8]; final model,13 min
same,"Absorption rate constant (Ka), untransformed parameter",[8]; final model,0.34 h⁻¹
same,"Volume of the first peripheral compartment (V3), untransformed parameter",[8]; final model,309 L
same,"Volume of the second peripheral compartment (V4), untransformed parameter","[8]; final model, at median BSA",205 L
same,Impact of CrCl and total bilirubin on ixazomib pharmacokinetics,"[8]; mild or moderate renal impairment (CrCl 30–90 mL/min), mild hepatic impairment",neither CrCl nor total bilirubin had any clinically relevant impact
same,"Absorption rate constant (log Ka), estimate","[8]; raw NONMEM estimate, log scale",−1.09
same,"Volume of the first peripheral compartment (log V3), estimate","[8]; raw NONMEM estimate, log scale",5.73
same,"Volume of the second peripheral compartment (log V4), estimate","[8]; raw NONMEM estimate, log scale",5.32
same,Population estimate of steady-state volume of distribution,[8]; [11],527 L
same,"Population estimate of t1/2,γ",[8]; [11],224 h
same,Administered radioactivity excreted in feces,[9],22%
same,Administered radioactivity excreted in urine,[9],62%
same,Reduction in peak plasma concentration with food,[10],69%
same,Reduction in total systemic exposure (AUC) with food,[10],28%
